{"data": "Experimental data pooled from the literature", "observed": "cell growth or viability", "note": "Compare with care: the assays were run in different laboratories."}
{"SMILES": "COc1cc(C(=O)c2nc(-c3ccnc4[nH]ccc34)c[nH]2)cc(OC)c1OC", "cell line": "PC-3", "method": "MTS", "time": "72 h", "IC50": "0.0301 µM"}
{"SMILES": "O=C1Nc2ccccc2/C1=N/N=C/c1cccc([N+](=O)[O-])c1", "cell line": "HUVEC", "method": "MTT", "time": "24 h", "IC50": "221 µg/mL"}
{"SMILES": "CC(=O)Nc1ccc(O)cc1", "cell line": "NIH3T3", "time": "96 h", "setting": "3D culture", "IC50": "277 µM"}
{"SMILES": "CCCCC(=O)Nc1ccc(-c2ccc3ncn(CCC)c(=O)c3c2)c(C)n1", "cell line": "A549", "method": "CCK-8", "time": "72 h", "IC50": "> 10 µM"}
{"SMILES": "CC1=CC(=O)C(C(C)C)=CC1=O", "cell line": "U-251", "method": "SRB", "time": "48 h", "IC50": "36.9 µM"}
{"SMILES": "NNc1nc2ccc(Br)cc2c(=O)n1-c1ccccc1", "cell line": "NIH3T3", "method": "MTT", "time": "48 h", "IC50": "102 µM"}
{"SMILES": "CC(=O)O[C@H]1[C@H](OC(C)=O)[C@@H](Nc2cc3cccnc3c3ncccc23)OC[C@@H]1OC(C)=O", "cell line": "HFF-1", "method": "MTT", "time": "48 h", "setting": "dark", "IC50": "14 µM"}
{"SMILES": "NNc1nc2c(Cl)cc(Cl)cc2c(=O)n1-c1ccc(Cl)cc1", "cell line": "NIH3T3", "method": "MTT", "time": "48 h", "IC50": "48.6 µM"}
{"SMILES": "COc1ccccc1/C=N/N=C1\\C(=O)Nc2ccccc21", "cell line": "HUVEC", "method": "MTT", "time": "24 h", "IC50": "235 µg/mL"}
{"SMILES": "Cc1c(C)c2c(c(C)c1O)CCC(C)(COc1ccc(CC3SC(=O)NC3=O)cc1)O2 (centres unmarked)", "cell line": "NIH3T3", "time": "96 h", "setting": "3D culture", "IC50": "246 µM"}
{"SMILES": "CCCCn1cnc2ccc(-c3ccc(NC(=O)Nc4ccc(OC(F)(F)F)cc4)nc3)cc2c1=O", "cell line": "A549", "method": "CCK-8", "time": "72 h", "IC50": "> 10 µM"}
{"SMILES": "NNc1nc2ccc(Br)cc2c(=O)n1-c1ccc(Cl)cc1", "cell line": "NIH3T3", "method": "MTT", "time": "48 h", "IC50": "19.7 µM"}
{"SMILES": "CN(C)C(=O)c1cc2cnc(Nc3ccc(-c4ccc5c(=O)cc(N6CCOCC6)oc5c4)cc3)nc2n1C1CCCC1", "cell line": "Kelly", "method": "ATP luminescence", "time": "72 h", "IC50": "0.19 µM"}
{"SMILES": "Nc1cc2cccnc2c2ncccc12", "cell line": "HFF-1", "method": "MTT", "time": "48 h", "setting": "dark", "IC50": "13 µM"}
{"SMILES": "CCCCC(=O)Nc1ncc(-c2ccc3ncn(CCC)c(=O)c3c2)cn1", "cell line": "A549", "method": "CCK-8", "time": "72 h", "IC50": "1.25 µM"}
{"SMILES": "Cc1cc(Nc2ncnc3ccc(NC4=NC(C)(C)CO4)cc23)ccc1Oc1ccn2ncnc2c1", "cell line": "NCI-H2170", "method": "ATP luminescence", "IC50": "0.088 µM"}
{"SMILES": "O=C(Nc1ccc(-c2ccc3ncn(Cc4ccc5c(c4)OCO5)c(=O)c3c2)cn1)c1ccccc1", "cell line": "A549", "method": "CCK-8", "time": "72 h", "IC50": "> 10 µM"}
{"SMILES": "O=C(NO)Nc1nc2ccc(Br)cc2c(=O)n1-c1ccccc1", "cell line": "NIH3T3", "method": "MTT", "time": "48 h", "IC50": "122 µM"}
{"SMILES": "CCOc1cc2ncc(C#N)c(Nc3ccc(OCc4ccccn4)c(Cl)c3)c2cc1NC(=O)/C=C/CN(C)C", "cell line": "NCI-H2170", "method": "ATP luminescence", "IC50": "0.0057 µM"}
{"SMILES": "CCCCn1cnc2ccc(-c3ccc(NC(=O)NCCc4ccccc4)nc3)cc2c1=O", "cell line": "A549", "method": "CCK-8", "time": "72 h", "IC50": "> 10 µM"}
